According to PMC12138108 (Acta Pharmaceutica Sinica. B, 2025):
pEC50: −log10 of the molar value.

Assays:
[1] = test system: 11 CpAMs-resistant mutant HBC (P25A, P25G, D29L, D29W, T33N, I105F, I105W, I105Y, T109A, V124W, V124F); experiment: Degradation of CpAMs-resistant mutant HBC in transfected HepG2 cells; format: cell-based, Hepatitis B virus (HBV); details: 18 h, HyT-S7 6, NVR 3-778 3, 3TC 1 μmol/L
Summary of the method: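 HepG2 cells at about 80% confluence were transfected with 0.25 µg plasmid. The pCMV-HBC-derived plasmids carried P25A, P25G, D29A/D29L, D29W, T33N, I105F, I105W, I105Y or T109A; pHBV1.3-derived plasmids carried V124F/V124W. At 6 h post-transfection, medium was replaced with fresh medium or test compound (6 µmol/L) or comparators (1–3 µmol/L) for 18 h. Intracellular core protein was detected by Western blot against a GAPDH/β-actin loading control, with chemiluminescence read-out.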

[2] = test system: HBV DNA replication in HepAD38 cells; experiment: In vitro anti-HBV assay in HepAD38 cells; format: cell-based, Hepatitis B virus (HBV); details: reduction of HBV DNA by 50% in HepAD38 cells, qPCR, 4 days incubation (Table 2)
Summary of the method: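 HepAD38 cells were plated overnight, then exposed to serially diluted test compound without tetracycline for 4 days. Cytoplasmic HBV core DNA was extracted and quantified by real-time PCR. EC50 is relative to mock-treated controls, calculated by the Reed & Muench method.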

[3] = Cytotoxicity on HepAD38 cells by cytopathic effect; format: cell-based, Human; details: human, HepAD38 cells, CC50, reduction of viability of HepAD38 cells by 50%, CPE method (Table 2)
Summary of the method: (§1)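 HepAD38 cells (tetracycline-inducible HBV) were maintained in DMEM with 10% FBS, 1 µg/mL tetracycline and 400 µg/mL G-418. Cells were plated overnight, then given serial dilutions of test compound without tetracycline. Cytotoxicity was read by the cytopathic effect method. CC50 is the concentration cutting viability by 50%, calculated by the Reed & Muench method.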

HBV core protein (HBC) = HBV core protein (HBC) (Hepatitis B virus genotype D subtype ayw, UniProt P03146); experiment: HBC degradation in HepAD38 cells by Western blot; format: cell-based; details: for HBC degradation activity (Western blot): tet-, maximum non-toxic concentration, 72 h
HepAD38 cells = experiment: Cytotoxicity on HepAD38 cells by cytopathic effect; format: cell-based, Human
Summary of the method: as §1

[4] = Hepatitis B virus, HePAD38, 96 h

| Molecule | pEC50 [2, 4] | CC50 [3] [µM] | HBC degradation activity (Western blot) (HBV core protein (HBC)) | further results |
| --- | --- | --- | --- | --- |
| Nc1ccn([C@@H]2CS[C@H](CO)O2)c(=O)n1 [3TC, lamivudine] |  |  |  | degradation of 11 mutant types of HBC [1]: neither NVR 3-778 nor 3TC showed any degradation effect |
| O=C(COCCNC(=O)C(c1ccccc1)c1ccccc1)NC1CCN(S(=O)(=O)c2cc(C(=O)Nc3cc(F)c(F)c(F)c3)ccc2F)CC1 [HyT-S10, 3-((4-(2-(2-(2,2-Diphenylacetamido)ethoxy)acetamido)piperidin-1-yl)sulfonyl)-4-fluoro-N-(3,4,5-trifluorophenyl)benzamide] | 6.59 | 20 | still retains some degradation activity |  |
| O=C(CC1c2ccccc2-c2ccccc21)NCCOCC(=O)NC1CCN(S(=O)(=O)c2cc(C(=O)Nc3cc(F)c(F)c(F)c3)ccc2F)CC1 [HyT-S11, 3-((4-(2-(2-(2-(9H-Fluoren-9-yl)acetamido)ethoxy)acetamido)piperidin-1-yl)sulfonyl)-4-fluoro-N-(3,4,5-trifluorophenyl)benzamide] | 6.68 | 34.6 | still retains some degradation activity |  |
| CC(C)Cc1ccc([C@H](C)C(=O)NCCOCC(=O)NC2CCN(S(=O)(=O)c3cc(C(=O)Nc4cc(F)c(F)c(F)c4)ccc3F)CC2)cc1 [HyT-S13, (S)-4-Fluoro-3-((4-(2-(2-(2-(4-isobutylphenyl)propanamido)ethoxy)acetamido)piperidin-1-yl)sulfonyl)-N-(3,4,5-trifluorophenyl)benzamide] | 6.23 | 11.6 | still retains some degradation activity |  |
| CC(C)[C@@H]1CC[C@@H](C)C[C@H]1OCC(=O)NCCOCC(=O)NC1CCN(S(=O)(=O)c2cc(C(=O)Nc3cc(F)c(F)c(F)c3)ccc2F)CC1 [HyT-S14, 4-Fluoro-3-((4-(2-(2-(2-(((1R,2S,5R)-2-isopropyl-5-methylcyclohexyl)oxy)acetamido)ethoxy)acetamido)piperidin-1-yl)sulfonyl)-N-(3,4,5-trifluorophenyl)benzamide] | 6.54 | 11.6 | still retains some degradation activity |  |
| CC(C)(C)OC(=O)/N=C(\NCCC[C@H](NC(=O)OC(C)(C)C)C(=O)NCCOCC(=O)NC1CCN(S(=O)(=O)c2cc(C(=O)Nc3cc(F)c(F)c(F)c3)ccc2F)CC1)NC(=O)OC(C)(C)C [HyT-S15, 2-Methylpropan-2-yl {[(6E,11S)-18-({1-[(2-fluoro-5-{[(3,4,5-trifluorophenyl)amino]carbonyl}phenyl)dioxo-λ6-sulfanyl]hexahydropyridin-4-yl}amino)-2,2-dimethyl-11-({[(2-methylprop-2-yl)oxy]carbonyl}amino)-4,12,18-trioxo-3,16-dioxa-5,7,13-triazaoctadecan-6-ylidene]amino}methanoate] | 6.35 | 60 | still retains some degradation activity | maximum non-toxic concentration by CPE method (HepAD38 cells; HepAD38 cells, concentration used in the degradation test): 20 µmol/L |
| NCCOCC(=O)NC1CCN(S(=O)(=O)c2cc(C(=O)Nc3cc(F)c(F)c(F)c3)ccc2F)CC1 [SP-O-7, 3-((4-(2-(2-Aminoethoxy)acetamido)piperidin-1-yl)sulfonyl)-4-fluoro-N-(3,4,5-trifluorophenyl)benzamide] |  |  |  | HBC degradation (Western blot) (HBV core protein (HBC); 20 μmol/L, 24 h): unable to induce degradation of HBC |
| N^1-(Bicyclo[2.2.1]hept-2-en-1-ylmethyl)-N^6-(1-((2-fluoro-5-((3,4,5-trifluorophenyl)carbamoyl)phenyl)sulfonyl)piperidin-4-yl)adipamide [HyT-S12] |  |  |  | pEC50 [2]: 6.66; CC50 (HepAD38 cells; reduction of viability of HepAD38 cells by 50%, CPE method (Table 2)): 28.8 µM |
